The list is not random: actives were taken first. Their share in the collection is about 4%.
OX1R antag-1: antagonists of human orexin 1 receptor | O43613 | CHO/OX1R cells, Fluo-8 calcium fluorescence, orexin A | inhibition, % at 5 µM | 0.43% of 330,000 active | AID 434989;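 active = inhibition above its plate's threshold, mean inhibition of all tested compounds on the plate plus 3 SD, cut at about 37% in these data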;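 note: 0% = orexin A challenge wells and 100% = SB-334867-A antagonist wells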
TAAR1 agonist: agonists of human TAAR1 | CHO RD-HGA16 TAAR1, Fluo-8 calcium fluorescence; vehicle wells 0%, saturating PEA agonist 100% | Q96RJ0 | AID 624467 | 0.99% of 360,000 active | activation, % at 3 µM;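 active = activation above the mean activation of all test compounds in the run plus 3 SD, cut at about 38% in these data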
Target sequence (Q96RJ0 whole entry, looked up): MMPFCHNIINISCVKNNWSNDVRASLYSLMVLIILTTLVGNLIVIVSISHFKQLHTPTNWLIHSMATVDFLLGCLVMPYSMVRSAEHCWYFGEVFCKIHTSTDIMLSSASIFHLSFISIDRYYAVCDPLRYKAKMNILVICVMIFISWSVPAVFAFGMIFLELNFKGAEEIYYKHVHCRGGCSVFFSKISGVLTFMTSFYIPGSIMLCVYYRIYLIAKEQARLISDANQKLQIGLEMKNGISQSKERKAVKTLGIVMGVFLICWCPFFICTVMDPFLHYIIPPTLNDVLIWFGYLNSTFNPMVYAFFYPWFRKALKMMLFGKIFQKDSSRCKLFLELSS
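Signal – calcium-sensitive Fluo-8 signal, excitation 470-495, emission 515-575 nm · System – RD-HGA16 (CHO) cells co-expressing Gα16 and hTAAR1 · Incubation – 17-24 h seeding, 75 min 37 °C dye, 30 min RT · Compound dosing – 3 µM single concentration · Repeats – no replicates (n 1)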
OX1R antag-2: OX1R (human) antagonism; OX1R-expressing cells, FRET antagonist read-out; inhibition, % at 6.6 µM; 1.8% of 330,000 active; in the data active = inhibition mostly above about 38%, no sharp cut-off; inactive = mostly below about 40%;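 note: 0% = agonist challenge alone and 100% = reference antagonist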
TAAR1 antag: antagonists of human TAAR1; inhibition, % at 3 µM; CHO RD-HGA16 TAAR1, Fluo-8 calcium fluorescence, antagonist; Q96RJ0; 1.5% of 360,000 active;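 active = inhibition above a per-plate cutoff, the mean inhibition of test compounds on that plate plus 3 SD, cut at about 49% in these data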;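 note: 0% = DMSO plus EC80 beta-PEA response and 100% = DMSO alone without agonist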
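Material: CHO RD-HGA16 cells bearing hTAAR1; compound dosing: one-point dosing, 3 µM nominal final; schedule: dye loading 75 min at 37 °C, then 30 min room temperature; measured by: calcium fluorescence with Fluo-8; control set: vehicle and agonist controls; replication: n of 1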
CHO parental Ca: counter-screen for OX1R antagonists: effect in parental CHO cells | parental CHO-K1, ATP-induced calcium, Fluo-8 fluorescence | inhibition, % at 5.6 µM | 0.63% of 330,000 active | AID 463079;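 active = inhibition above that plate's mean sample inhibition plus 3 SD, cut at about 26% in these data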;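 note: 0% = ATP-challenged DMSO wells and 100% = DMSO wells without ATP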
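Test system: untransfected parental CHO cell line; also added: ATP stimulus; dosing: 5.6 µM, single dose; signal: calcium-sensitive Fluo-8 fluorescence; measure: percent inhibition of ATP-evoked calcium rise, normalized to controls; benchmarks: low control ATP plus DMSO, high control DMSO only; replication: one well per compound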
OX1R HTRF confirm: OX1R (human) antagonism, HTRF confirmed; shares compounds with OX1R antag-2; OX1R-expressing cells, HTRF antagonist assay; inhibition, % at 6.6 µM; 49% of 1,800 active; in the data active = inhibition above about 55%;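 note: CHO cells expressing OX1R stimulated with orexin A at about EC80; 0% = agonist challenge alone and 100% = reference antagonist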
CHO-K1 HTRF: counter-screen: parental CHO-K1 HTRF response; AID 493232; inhibition, % at 6.6 µM; parental CHO-K1 cells, HTRF counterscreen; 48% of 1,800 active; shares compounds with OX1R antag-2; in the data active = inhibition above about 17%;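 note: 0% = agonist challenge with vehicle and 100% = vehicle alone without agonist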
Numbers without * were called inactive; · = not tested or not shown.

SMILES	OX1R antag-1	TAAR1 agonist	OX1R antag-2	TAAR1 antag	CHO parental Ca	OX1R HTRF confirm	CHO-K1 HTRF
O=C1C=C(Nc2ccc(O)cc2)C(=O)c2ccccc21	-14	-4	79*	-11	-9	32	25*
Cc1cccc(NC(=O)C2CCCN(S(=O)(=O)c3cccc4nsnc34)C2)c1 (stereo not drawn)	13	4	91*	11	-13	57*	9
Nc1c(C(=O)O)ccc2c1C(=O)c1ccccc1C2=O	3	1	107*	13	7	39	29*
O=C(CSc1nc(C(F)(F)F)cc(=O)[nH]1)Nc1ccc2c(c1)OCCO2	-4	2	8	-24	3	·	·
O=C(O)/C=C/C(=O)Nc1ccc2c(c1)C(=O)c1ccccc1C2=O	-3	0	83*	-20	-5	41	50*
CN(C)C(=O)c1cc2cc([N+](=O)[O-])ccc2s1	-7	7	120*	0	5	39	33*
O=C(NC1CCCC1)c1cccc(S(=O)(=O)N2CCOCC2)c1	-1	8	-1	-13	-13	·	·
CCNC1=C(Cl)C(=O)c2ccccc2C1=O	-15	6	178*	-25	8	58*	93*
Cc1ccc(-n2c3nc(=O)[nH]c(=O)c-3cc3cc([N+](=O)[O-])ccc32)cc1	-6	5	84*	3	-12	56*	65*
CC(=O)Nc1ccc2c(c1)C(=O)c1ccccc1C2=O	-6	5	102*	5	0	70*	39*
C[C@H](O)[C@@H]1C(=O)N2CCc3c([nH]c4cccc(-c5ccccc5)c34)[C@@H]2C[C@@H]1N(C)C(=O)C1CCCCC1	·	1	·	-15	·	·	·
COc1ccc(-c2nc(-c3cccc(C)c3)[nH]c(=O)c2C#N)cc1	2	0	18	11	-7	·	·
CC1(C)N([O-])C2=C(c3ccccc3C2=O)[N+](=O)C1(C)C	1	3	169*	7	1	56*	66*
O=C(Nc1ncccn1)c1cc([N+](=O)[O-])cc([N+](=O)[O-])c1	-2	-1	107*	2	4	58*	72*
CCOC(=O)c1c(-c2ccc(Cl)cc2)csc1NC(=O)CNCc1ccco1	-24	3	35	42	-23	·	·
Cc1cc(C)c(C)c(C(=O)COC(=O)CNC(=O)CNC(=O)c2ccco2)c1C	-23	4	15	-15	-10	·	·
CC(C)(C)[C@@H]1COC(=O)[C@@H](Cc2ccc(F)cc2)CC/C=C\C[C@@H](CC(=O)N(CCO)Cc2ccccc2)C(=O)N1	-23	9	10	5	-9	·	·
CCN(CC)C(=O)CSc1nnc2nnc3cc(Cl)ccc3n12	-27	4	108*	-19	-16	70*	126*
COc1ccc(C(C#N)c2nc3ccccc3nc2Cl)cc1 (stereo not drawn)	·	1	·	-3	·	·	·
Cn1cc([N+](=O)[O-])c(C(=O)NNC(=O)c2ccc([N+](=O)[O-])cc2)n1	-1	2	98*	-24	-14	43	53*
Cc1cccc(NC(=O)CSc2cc(C)c(C#N)c3nc4ccccc4n23)c1	-17	7	16	-18	-23	·	·
CCN(CC)CCNC(=O)C(=O)NCC1OCCN1S(=O)(=O)c1ccc([N+](=O)[O-])cc1 (stereo not drawn)	-6	1	92*	-1	1	41	64*
COc1ccccc1CC(=O)OC(C)C(=O)Nc1ccc(S(=O)(=O)N2CCCCC2)cc1 (stereo not drawn)	-10	4	5	3	-4	·	·
O=C(CN1C(=O)c2cccc3cccc(c23)C1=O)N1CCOCC1	-17	0	104*	-9	-8	47	87*
CCCN(C(=O)Cn1nc(C)c([N+](=O)[O-])c1C)c1c(N)n(Cc2ccccc2)c(=O)[nH]c1=O	-15	0	17	-11	1	·	·
SMILES	OX1R antag-1	TAAR1 agonist	OX1R antag-2	TAAR1 antag	CHO parental Ca	OX1R HTRF confirm	CHO-K1 HTRF
CC1CCCCC1NC(=O)Cn1cccc1C(=O)c1ccccc1 (stereo not drawn)	-33	6	28	2	-6	·	·
C[C@@H]1CN([C@H](C)CO)C(=O)c2cc(Br)cnc2O[C@H]1CN(C)C(=O)c1ccc(F)cc1	·	1	·	-12	·	·	·
CC(=O)N(C)C1=C(O)c2ccccc2C(=O)C1=O	-7	3	83*	12	-2	51	94*
CC(C)C[C@H](NC(=O)C1CCCC1)C(=O)N1CCC[C@H]1C(=O)NCc1ccccc1	·	0	·	-32	·	·	·
Cc1ccc(S(=O)(=O)N(CCC(=O)NCC(c2ccccc2)N(C)C)c2ccccc2)cc1 (stereo not drawn)	·	-1	·	-4	·	·	·
COc1cc(C2c3c(c(C)c(C)oc3=O)Oc3c(C)c(C)oc(=O)c32)ccc1OS(=O)(=O)c1ccc(C)cc1	4	7	10	16	-4	·	·
Cc1cc(C)n(-c2ccc(Cl)c(C(=O)Nc3cc(C(F)(F)F)ccc3Cl)n2)n1	-5	1	11	-33	-13	·	·
CCc1c(-c2ccc(Cl)cc2)ncn1CCc1ccccc1OC	·	26	·	36	·	·	·
O=C(Nc1ccc2nc(-c3ccc(Br)o3)[nH]c2c1)c1cccs1	-23	32	83*	27	-27	42	3
CC(=O)Nc1ccc2c3c(cccc13)C(=O)N(c1ccccc1)C2=O	-13	-1	110*	7	1	41	63*
O=C1c2cccc3cccc(c23)C(=O)N1/N=C/c1ccc(O)cc1O	-7	0	99*	-3	-1	41	64*
O=C(NN1C(=O)/C(=C/c2ccc(O)c([N+](=O)[O-])c2)SC1=S)c1ccccc1Cl	-29	9	112*	9	-15	55*	17*
CCOC(=O)C(=O)N=Nc1c(O)[nH]c2ccccc12	-1	0	91*	3	2	46	53*
COc1ncnc2c1ncn2CCCNCC(c1ccccc1)c1ccccc1	·	1	·	-12	·	·	·
CC(=O)Nc1ccc(NC(=O)C(C)OC(=O)c2cc(S(=O)(=O)N3CCOCC3)ccc2Cl)cc1 (stereo not drawn)	-6	0	7	-7	-16	·	·
CN(CCO)c1cc(NCCCN2CCC(Cc3ccccc3)CC2)c2nonc2c1[N+](=O)[O-]	-19	-3	85*	-6	-30	63*	47*
CN(C)C(CNC(=O)c1cccc(S(=O)(=O)NCc2ccccc2)c1)c1ccccc1 (stereo not drawn)	·	2	·	12	·	·	·
Cc1ccc(/C=C2/Sc3ccccc3N(CC(=O)NCCCOC(C)C)C2=O)cc1	27	3	84*	40	-20	70*	5
COc1ccccc1Cn1[nH]nnc1=S	-4	3	0	-21	-9	·	·
